Assay results as given in ChEMBL document CHEMBL4118190, “An SAR study of hydroxy-trifluoromethylpyrazolines as inhibitors of Orai1-mediated store operated Ca2+ entry in MDA-MB-231 breast cancer cells using a convenient Fluorescence Imaging Plate Reader assay” (Bioorg Med Chem, 2018).
Converted amounts (≈) assume the structure as drawn. Values belong to the compound of their own block, whether it stands above or below them. The source made the active and inactive calls. No cut-off for these calls is given here.

Tests used:
[1] = Half life in human liver microsomes; assay type: ADME, microsome
[2] = Lipophilicity, log P of the compound; assay type: physicochemical; details: octanol/water
hERG (KCNH2) = hERG (KCNH2) (Homo sapiens, UniProt Q12809); test: Inhibition of human ERG at 10 uM relative to control
[3] = Half life in mouse liver microsomes; assay type: ADME, microsome
[4] = Solubility of the compound in alpha minimum essential medium; assay type: physicochemical
[5] = molecular target: T1, Calcium release-activated calcium channel protein 1 (Homo sapiens, UniProt Q96D31); test: Inhibition of […] Orai1-medited store operated calcium entry in human MDA-MB-231 cells at 100 uM pretreated for 15 mins followed by BAPTA addition by PBX dye based FLIPR assay relative to control; assay type: cell-based
Outline: (§1)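 MDA-MB-231 cells seeded 2×10^3/well and used 3 days later. Loaded 1 h at 37 °C with 2 µM PBX calcium dye, 5% signal enhancer and 500 µM probenecid in PSS, pH 7.3. Compound pretreated 15 min at room temperature. Then 500 µM BAPTA, 10 µM CPA, and 0.5 mM CaCl2 700 s after CPA. Read-out: peak 2 height as % inhibition vs DMSO. 95% CI, n = 4.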
Target sequence in this assay (Q96D31 whole entry, looked up): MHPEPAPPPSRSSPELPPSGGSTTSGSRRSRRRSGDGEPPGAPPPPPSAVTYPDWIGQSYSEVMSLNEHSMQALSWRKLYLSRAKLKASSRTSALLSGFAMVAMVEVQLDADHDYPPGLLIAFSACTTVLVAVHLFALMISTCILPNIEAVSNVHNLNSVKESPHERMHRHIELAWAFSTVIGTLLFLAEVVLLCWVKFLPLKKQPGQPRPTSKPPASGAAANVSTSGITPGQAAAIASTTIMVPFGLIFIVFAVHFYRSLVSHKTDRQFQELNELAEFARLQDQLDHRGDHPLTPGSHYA

[6] = molecular target: Voltage-dependent L-type calcium channel subunit alpha-1C (Homo sapiens, UniProt Q13936); test: Inhibition of Cav1.2 (unknown origin) up to 100 uM
[7] = molecular target: Transient receptor potential cation channel subfamily V member 1 (Rattus norvegicus) (UniProt O35433); test: Inhibition of rat TRPV1 expressed in HEK293 cells assessed as reduction in capsaicin-induced calcium flux up to 100 uM pretreated for 300 secs followed by capsaicin addition by calcium 4-dye based FLIPR assay; assay type: cell-based
Transient receptor potential cation channel subfamily V member 1 (Rattus norvegicus), sequence (O35433 whole entry): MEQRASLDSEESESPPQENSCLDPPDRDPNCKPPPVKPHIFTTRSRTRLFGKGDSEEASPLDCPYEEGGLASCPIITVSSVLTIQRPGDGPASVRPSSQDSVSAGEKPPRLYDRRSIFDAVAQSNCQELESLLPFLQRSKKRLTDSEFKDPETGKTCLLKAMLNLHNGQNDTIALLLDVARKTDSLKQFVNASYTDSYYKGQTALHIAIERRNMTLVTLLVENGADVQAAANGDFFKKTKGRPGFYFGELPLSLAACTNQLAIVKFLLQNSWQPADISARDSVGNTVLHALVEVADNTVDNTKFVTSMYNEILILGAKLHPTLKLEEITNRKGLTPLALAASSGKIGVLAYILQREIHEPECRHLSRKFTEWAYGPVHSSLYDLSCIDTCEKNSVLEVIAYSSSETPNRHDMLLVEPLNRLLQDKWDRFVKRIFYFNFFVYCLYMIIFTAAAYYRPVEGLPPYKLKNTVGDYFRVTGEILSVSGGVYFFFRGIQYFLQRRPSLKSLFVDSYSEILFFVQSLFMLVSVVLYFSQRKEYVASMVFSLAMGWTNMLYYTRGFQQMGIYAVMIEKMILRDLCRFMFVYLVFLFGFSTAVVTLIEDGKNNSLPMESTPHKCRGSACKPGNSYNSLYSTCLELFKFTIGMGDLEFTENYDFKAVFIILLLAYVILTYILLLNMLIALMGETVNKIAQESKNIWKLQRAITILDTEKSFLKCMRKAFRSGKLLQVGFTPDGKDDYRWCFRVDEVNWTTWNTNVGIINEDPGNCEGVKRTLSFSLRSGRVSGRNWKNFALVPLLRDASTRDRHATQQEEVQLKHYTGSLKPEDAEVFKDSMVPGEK
Outline: (§2)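 HEK293 cells transfected with rat TRPV1 or rat TRPM8 plasmid using Lipofectamine 2000, plated at 10,000/well and assayed 48 h after transfection. Calcium 4 dye loaded 30 min at 37 °C in PSS with 1.8 mM CaCl2. Compound added 300 s before agonist: capsaicin 100 nM for TRPV1, menthol 100 µM for TRPM8. Fluorescence read on FLIPR.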

[8] = Stability of the compound in M1/M0 H2O; assay type: ADME
[9] = molecular target: Voltage-dependent L-type calcium channel subunit alpha-1D (Homo sapiens) (UniProt Q01668); test: Inhibition of Cav1.3 (unknown origin) up to 100 uM
Voltage-dependent L-type calcium channel subunit alpha-1D (Homo sapiens), sequence (Q01668 whole entry): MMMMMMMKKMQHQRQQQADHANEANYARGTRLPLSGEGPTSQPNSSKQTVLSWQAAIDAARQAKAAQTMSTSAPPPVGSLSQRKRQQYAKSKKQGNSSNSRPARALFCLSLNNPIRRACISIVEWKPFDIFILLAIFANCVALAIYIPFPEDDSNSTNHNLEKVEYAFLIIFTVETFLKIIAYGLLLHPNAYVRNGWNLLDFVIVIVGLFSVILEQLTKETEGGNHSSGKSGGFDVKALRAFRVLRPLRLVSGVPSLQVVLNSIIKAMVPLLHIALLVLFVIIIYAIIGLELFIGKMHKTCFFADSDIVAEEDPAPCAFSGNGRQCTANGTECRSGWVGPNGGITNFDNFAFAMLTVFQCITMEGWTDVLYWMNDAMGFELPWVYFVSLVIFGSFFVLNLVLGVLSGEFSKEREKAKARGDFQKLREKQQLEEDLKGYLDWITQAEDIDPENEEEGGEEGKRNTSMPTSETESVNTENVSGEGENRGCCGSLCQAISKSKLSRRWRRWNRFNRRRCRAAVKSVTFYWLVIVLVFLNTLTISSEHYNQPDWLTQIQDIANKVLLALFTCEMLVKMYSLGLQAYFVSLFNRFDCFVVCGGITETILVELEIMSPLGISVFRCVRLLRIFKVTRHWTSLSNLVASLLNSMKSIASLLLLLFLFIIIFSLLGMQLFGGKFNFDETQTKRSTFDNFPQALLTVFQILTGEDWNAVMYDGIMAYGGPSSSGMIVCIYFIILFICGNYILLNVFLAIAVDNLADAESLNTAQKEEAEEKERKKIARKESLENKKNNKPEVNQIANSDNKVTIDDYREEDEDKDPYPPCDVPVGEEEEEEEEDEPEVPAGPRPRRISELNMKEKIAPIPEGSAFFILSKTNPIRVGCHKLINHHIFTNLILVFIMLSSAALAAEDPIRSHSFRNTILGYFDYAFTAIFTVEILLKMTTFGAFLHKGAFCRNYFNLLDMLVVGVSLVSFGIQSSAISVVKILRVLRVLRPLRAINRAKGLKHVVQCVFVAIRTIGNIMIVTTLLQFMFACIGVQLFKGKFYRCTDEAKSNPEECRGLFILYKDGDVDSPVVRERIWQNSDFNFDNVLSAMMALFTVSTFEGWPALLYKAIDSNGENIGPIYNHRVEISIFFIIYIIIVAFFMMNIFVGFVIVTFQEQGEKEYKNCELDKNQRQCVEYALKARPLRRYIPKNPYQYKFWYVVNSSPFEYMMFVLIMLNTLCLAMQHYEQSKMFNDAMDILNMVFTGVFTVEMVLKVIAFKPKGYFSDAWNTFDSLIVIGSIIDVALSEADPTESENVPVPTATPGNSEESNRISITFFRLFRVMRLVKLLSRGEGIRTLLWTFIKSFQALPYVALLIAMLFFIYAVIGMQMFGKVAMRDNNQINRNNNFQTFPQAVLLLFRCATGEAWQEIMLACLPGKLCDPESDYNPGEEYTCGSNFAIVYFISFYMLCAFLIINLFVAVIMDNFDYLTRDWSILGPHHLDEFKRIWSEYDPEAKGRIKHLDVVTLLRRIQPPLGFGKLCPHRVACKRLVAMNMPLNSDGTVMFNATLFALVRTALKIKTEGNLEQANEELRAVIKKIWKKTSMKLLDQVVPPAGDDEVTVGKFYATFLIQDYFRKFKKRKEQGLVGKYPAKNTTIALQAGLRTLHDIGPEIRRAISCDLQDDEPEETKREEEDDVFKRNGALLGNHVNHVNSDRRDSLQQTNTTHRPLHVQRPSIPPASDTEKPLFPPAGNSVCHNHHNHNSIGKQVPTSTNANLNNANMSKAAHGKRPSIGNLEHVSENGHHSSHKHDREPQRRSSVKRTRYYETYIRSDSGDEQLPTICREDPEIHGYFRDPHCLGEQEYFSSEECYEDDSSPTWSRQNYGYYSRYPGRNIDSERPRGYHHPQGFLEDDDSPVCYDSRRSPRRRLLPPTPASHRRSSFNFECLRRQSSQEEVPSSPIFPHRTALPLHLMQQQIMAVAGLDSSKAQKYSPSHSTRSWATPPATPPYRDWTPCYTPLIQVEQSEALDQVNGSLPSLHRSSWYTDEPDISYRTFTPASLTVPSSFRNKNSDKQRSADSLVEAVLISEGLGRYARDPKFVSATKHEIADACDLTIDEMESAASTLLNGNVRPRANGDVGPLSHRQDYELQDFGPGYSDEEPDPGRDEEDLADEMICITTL

MDA-MB-231 = test: Inhibition of endoplasmic reticulum calcium channel in human MDA-MB-231 cells assessed as reduction in endoplasmic reticulum intracellular calcium release at 100 uM pretreated for 15 mins followed by SERCA inhibitor CPA addition measured after 700 secs by PBX dye based FLIPR assay relative to control; assay type: cell-based
Outline: (§3)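 Same MDA-MB-231 PBX-dye FLIPR protocol: 15 min compound pretreatment at room temperature, then BAPTA (500 µM) and CPA (10 µM) to deplete ER stores. Peak 1 height after CPA addition (ER Ca2+ release) expressed as % inhibition relative to the DMSO control. Excitation 470–495 nm, emission 515–575 nm.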

[10] = molecular target: T1, Calcium release-activated calcium channel protein 1; test: Inhibition of […] Orai1-medited store operated calcium entry in human MDA-MB-231 cells at 10 uM pretreated for 15 mins followed by BAPTA addition by PBX dye based FLIPR assay relative to control; assay type: cell-based; outline: as §1
Target sequence in this assay (Q96D31 whole entry, looked up): as the sequence (Q96D31 whole entry, looked up) above

[11] = molecular target: Transient receptor potential cation channel subfamily M member 8 (Rattus norvegicus) (UniProt Q8R455); test: Inhibition of rat TRPM8 expressed in HEK293 cells assessed as reduction in menthol-induced calcium flux up to 100 uM pretreated for 300 secs followed by menthol addition by calcium 4-dye based FLIPR assay; assay type: cell-based; outline: as §2
Transient receptor potential cation channel subfamily M member 8 (Rattus norvegicus), sequence (Q8R455 whole entry, looked up): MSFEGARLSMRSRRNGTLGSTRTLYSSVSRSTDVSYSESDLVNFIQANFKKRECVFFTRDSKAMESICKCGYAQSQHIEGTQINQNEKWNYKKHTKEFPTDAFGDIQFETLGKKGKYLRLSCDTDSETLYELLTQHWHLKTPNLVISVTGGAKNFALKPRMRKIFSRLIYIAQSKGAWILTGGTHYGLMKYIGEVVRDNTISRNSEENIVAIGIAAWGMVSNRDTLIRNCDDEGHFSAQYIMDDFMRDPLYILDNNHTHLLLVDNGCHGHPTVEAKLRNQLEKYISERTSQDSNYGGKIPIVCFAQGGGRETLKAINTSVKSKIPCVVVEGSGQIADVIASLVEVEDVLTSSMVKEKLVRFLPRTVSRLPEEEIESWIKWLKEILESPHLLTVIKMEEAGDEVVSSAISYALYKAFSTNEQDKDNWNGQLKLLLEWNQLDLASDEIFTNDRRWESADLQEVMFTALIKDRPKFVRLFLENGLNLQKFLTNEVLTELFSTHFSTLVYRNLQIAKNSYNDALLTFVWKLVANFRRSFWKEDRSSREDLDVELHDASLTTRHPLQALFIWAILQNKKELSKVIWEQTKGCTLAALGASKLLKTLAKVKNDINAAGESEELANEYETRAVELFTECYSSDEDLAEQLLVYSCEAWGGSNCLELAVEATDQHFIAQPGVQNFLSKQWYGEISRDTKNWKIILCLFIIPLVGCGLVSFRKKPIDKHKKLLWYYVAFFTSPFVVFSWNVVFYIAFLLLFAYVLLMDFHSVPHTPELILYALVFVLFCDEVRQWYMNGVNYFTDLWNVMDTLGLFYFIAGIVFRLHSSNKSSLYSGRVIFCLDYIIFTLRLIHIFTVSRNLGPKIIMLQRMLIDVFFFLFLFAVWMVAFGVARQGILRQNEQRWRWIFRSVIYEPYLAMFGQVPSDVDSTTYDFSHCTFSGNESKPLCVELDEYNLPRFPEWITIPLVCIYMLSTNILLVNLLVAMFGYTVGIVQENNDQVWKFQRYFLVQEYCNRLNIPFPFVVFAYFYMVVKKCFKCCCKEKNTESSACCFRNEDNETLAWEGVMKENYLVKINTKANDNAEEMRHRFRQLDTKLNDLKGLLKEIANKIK

[12] = molecular target: Voltage-dependent N-type calcium channel subunit alpha-1B (Homo sapiens) (UniProt Q00975); test: Inhibition of Cav2.2 in human SH-SY5Y cells assessed as reduction in KCl/CaCl2-induced calcium flux up to 100 uM pretreated for 300 secs followed by KCl/CaCl2 addition measured in presence of nifedipine by calcium 4-dye based FLIPR assay; assay type: cell-based
Outline: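 SH-SY5Y cells plated at 50,000/well and used 48 h later. Loaded 30 min at 37 °C/5% CO2 with Calcium 4 dye in PSS containing 1.8 mM CaCl2. Nifedipine 10 µM present. Compound added 300 s before stimulation with KCl (90 mM)/CaCl2 (5 mM). Calcium flux read on FLIPR.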

[13] = Inhibition of […] in thapsigargin-stimulated human Jurkat T cells assessed as blockade of intracellular calcium flux by fluo-4-AM dye based FLIPR assay; assay type: cell-based
[14] = Inhibition of endoplasmic reticulum calcium channel in human MDA-MB-231 cells assessed as reduction in endoplasmic reticulum intracellular calcium release pretreated for 15 mins followed by SERCA inhibitor CPA addition measured after 700 secs by PBX dye based FLIPR assay; assay type: cell-based; outline: as §3
[15] = molecular target: T1, Calcium release-activated calcium channel protein 1; test: Inhibition of […] Orai1-medited store operated calcium entry in human MDA-MB-231 cells pretreated for 15 mins followed by BAPTA addition by PBX dye based FLIPR assay; assay type: cell-based; outline: as §1
Target sequence in this assay (Q96D31 whole entry): as the sequence (Q96D31 whole entry, looked up) above

[16] = Inhibition of CRAC in human Jurkat T cells assessed as increase in TG-stimulated intracellular calcium depletion measured every 8 secs by Ca2+ dye based fluorescence assay; assay type: cell-based
[17] = Inhibition of CRAC in rat RBL2H3 cells assessed blockade of IP3-induced calcium flux pretreated for 30 to 60 mins followed by IP3 addition by Qpatch analysis; assay type: cell-based; details: RBL-2H3

half-life [1]: 8.2 min | logP [2]: 4.4 | half-life [3]: 3.3 min | solubility [4]: 16.8 µg/mL (≈ 44.4 µM) | inhibition [5]: 37% | inhibition [7]: inactive | Stability [8]: 93.2% | inhibition [9]: inactive | inhibition [10]: 11% | inhibition [11]: inactive | inhibition [12]: inactive
Compound: COc1cccc(C2(O)CC(C(F)(F)F)=NN2C(=O)Cc2ccccc2)c1 (centres undefined)
inhibition at 10 µM (hERG (KCNH2)): 9.1% | inhibition (INH) [6]: Not Active | inhibition (MDA-MB-231): inactive

IC50 [13]: 1.4 µM
Compound: COc1ccc(OC)c(-c2ccc(NC(=O)c3ccncc3F)cc2)c1

IC50 [14]: 80 µM | IC50 [15]: 49 µM
Compound: O=C(Cc1ccccc1)N1N=C(C(F)(F)F)CC1(O)c1ccccc1C(F)(F)F (centres undefined)

IC50 [16]: 0.01 µM
Compound: Cc1nnsc1C(=O)Nc1ccc(-n2nc(C(F)(F)F)cc2C(F)(F)F)cc1

IC50 [17]: 0.4 µM
Compound: CC1=C(c2cnc(NC(=O)c3c(F)cccc3F)cn2)CN(c2ncc(C)s2)CC1
